This note sets out measurements from ChEMBL document CHEMBL1926673, “Synthesis, molecular docking study and antitumor activity of novel 2-phenylindole derivatives” (Eur J Med Chem, 2012).

The subject of assay [1] is MCF7. Briefly: Cytotoxicity against human MCF7 cells after 48 hrs by SRB assay. It is filed as functional, cell-based. The settings on record: MCF7, 48 h. In short, it runs like this:
(§1)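 Cells seeded at 10⁴ per well and allowed to attach for 24 h, then exposed to compounds at 0, 1, 2.5 and 10 (four levels), triplicate wells per dose, for 48 h at 37 C in 5% CO₂. Cells were then fixed, washed and stained with sulforhodamine B. Excess dye was removed with acetic acid, and bound dye was recovered in Tris EDTA buffer. Results are given as IC₅₀.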

Assay [2] relates to MDA-MB-231. In words: Cytotoxicity against human MDA-MB-231 cells after 48 hrs by SRB assay. Format: functional, cell-based. The settings on record: MDA-MB-231, 48 h. In short, it runs like this: as §1

Regarding `CC1=NN(C(=O)COc2ccc(-c3cc4ccccc4[nH]3)cc2)C(=O)C1`, the IC50 in assay [1] amounted to 31.8 nM.
The same measure, in the same setting: with `NC(=S)N/N=C/c1c(-c2ccc(O)cc2)[nH]c2ccccc12` the figure was 32 nM.
As to `O=C(N/N=C/c1c(-c2ccc(O)cc2)[nH]c2ccccc12)c1ccc(Cl)cc1`, the IC50 came out at 3.8 nM in assay [1] and 37.2 nM in assay [2].
The compound `Oc1ccccc1-c1nnc(COc2ccc(-c3cc4ccccc4[nH]3)cc2)o1` yielded a half-inhibitory concentration (IC50) in assay [1] of 39 nM.
For `Oc1ccc(-c2[nH]c3ccccc3c2/C=N/Nc2ccccc2Cl)cc1`, the results for the IC50 in assay [1] and in assay [2] were 5.7 nM and 31.6 nM, respectively.
As to `CN(C)C(=O)COc1ccc(-c2cc3ccccc3[nH]2)cc1`, the midpoint of inhibition in assay [1], the IC50, lay at 34.3 nM.
Consider `O=C(COc1ccc(-c2cc3ccccc3[nH]2)cc1)Nc1ccc(S(=O)(=O)Nc2nccs2)cc1`, for which the values for the IC50 in assay [1] and in assay [2] were 7.4 nM and 29 nM, respectively.
As for `NS(=O)(=O)c1ccc(NC(=O)COc2ccc(-c3cc4ccccc4[nH]3)cc2)cc1`, the IC50 in assay [1] was 24.2 nM.
Same read-out and setting: with `O=C(COc1ccc(-c2cc3ccccc3[nH]2)cc1)NNc1ccccc1` the figure was 28 nM; with `N#CC(C#N)=Cc1c(-c2ccc(O)cc2)[nH]c2ccccc12`, 87.7 nM; with `O=C(COc1ccc(-c2cc3ccccc3[nH]2)cc1)Nc1ccncc1`, 21.1 nM.
With `Oc1ccc(-c2[nH]c3ccccc3c2-c2nc3ccccc3o2)cc1`, the IC50 amounted to 17.5 nM in assay [1] and 15.3 nM in assay [2].
In turn, `O=C1NC(=S)NC(=O)C1=Cc1c(-c2ccc(O)cc2)[nH]c2ccccc12` gave an IC50 in assay [1] of 55.1 nM.
Regarding `Cc1cc(-c2ccccc2)nn1C(=O)COc1ccc(-c2cc3ccccc3[nH]2)cc1`, half-maximal inhibition in assay [1] (IC50) required 48.9 nM.
Same read-out and setting: with `Cc1cc(C)n(C(=O)COc2ccc(-c3cc4ccccc4[nH]3)cc2)n1` the figure was 43.2 nM; with `Oc1ccc(-c2[nH]c3ccccc3c2-c2nc3ccccc3[nH]2)cc1`, 23.5 nM.
The same measure, in the same setting: with `O=C(COc1ccc(-c2cc3ccccc3[nH]2)cc1)Nc1cnccn1` the figure was 36.3 nM; with `NC(=O)COc1ccc(-c2cc3ccccc3[nH]2)cc1`, 37.6 nM.
In assay [1], `CC(=O)NNC(=O)COc1ccc(-c2cc3ccccc3[nH]2)cc1` showed an IC50 of 92.9 nM.
On to `O=C(COc1ccc(-c2cc3ccccc3[nH]2)cc1)N1CCCC1`, for which the IC50 in assay [1] came to 14.8 nM; in assay [2] it was 42.2 nM.
The corresponding values for `Cc1cc(NS(=O)(=O)c2ccc(NC(=O)COc3ccc(-c4cc5ccccc5[nH]4)cc3)cc2)no1` are 17.5 nM and 9.56 nM.
In turn, `O=C(COc1ccc(-c2cc3ccccc3[nH]2)cc1)N(CCO)CCO` gave an IC50 in assay [1] of 27.5 nM.
Same read-out and setting: in the case of `Oc1ccc(-c2cc3ccccc3[nH]2)cc1` it was 71.8 nM; in that of `O=C(COc1ccc(-c2cc3ccccc3[nH]2)cc1)NCCO`, 96.8 nM.
In assay [1], `O=C1NC(=O)C(=Cc2c(-c3ccc(O)cc3)[nH]c3ccccc23)C(=O)N1` showed an IC50 of 41.8 nM.
On the same count and under the same terms, with `Oc1ccc(-c2[nH]c3ccccc3c2-c2ncc[nH]2)cc1` the figure was 28.4 nM.
The same measure, in the same setting: in the case of `COc1ccc2nc(-c3nnc(COc4ccc(-c5cc6ccccc6[nH]5)cc4)o3)ccc2c1` it was 22.1 nM.
As to `c1ccc(-c2nnc(COc3ccc(-c4cc5ccccc5[nH]4)cc3)o2)cc1`, the results for the half-maximal inhibitory concentration (IC50) in assay [1] and in assay [2] were 13.7 nM and 18.3 nM, respectively.
Take `Nc1ccccc1-c1nnc(COc2ccc(-c3cc4ccccc4[nH]3)cc2)o1`: the IC50 in assay [1] turned out to be 26 nM.
In assay [1], `O/N=C/c1c(-c2ccc(O)cc2)[nH]c2ccccc12` returned an IC50 of 27.6 nM.
As for `Nc1ccc(C(=O)N/N=C/c2c(-c3ccc(O)cc3)[nH]c3ccccc23)cc1`, the IC50 in assay [1] amounted to 3.7 nM; in assay [2] it was 37.8 nM.
In the case of `COC(=O)COc1ccc(-c2cc3ccccc3[nH]2)cc1`, half-maximal inhibition in assay [1] (IC50) was put at 35 nM.
On the same count and under the same terms, in the case of `CC(=O)N/N=C/c1c(-c2ccc(O)cc2)[nH]c2ccccc12` it was 32.3 nM; in that of `NC(=S)NNC(=O)COc1ccc(-c2cc3ccccc3[nH]2)cc1`, 44.7 nM.
On to `CCOC(=O)COc1ccc(-c2cc3ccccc3[nH]2)cc1`, for which the IC50 in assay [1] came to 102 nM.
With `O=C(N/N=C/c1c(-c2ccc(O)cc2)[nH]c2ccccc12)c1ccccc1`, the values for the IC50 in assay [1] and in assay [2] were 18.7 nM and 28.2 nM, respectively.
For `O=Cc1c(-c2ccc(O)cc2)[nH]c2ccccc12`, the IC50 was 9 nM in assay [1] and 42.2 nM in assay [2].
For `Oc1ccc(-c2[nH]c3ccccc3c2/C=N/Nc2ccccc2)cc1`, the IC50 in assay [1] amounted to 6.7 nM; in assay [2], 25.1 nM.
With `COC(=O)Oc1ccc(-c2cc3ccccc3[nH]2)cc1`, the IC50 in assay [1] turned out to be 93.6 nM.
Take `O=C(N/N=C/c1c(-c2ccc(O)cc2)[nH]c2ccccc12)c1ccc([N+](=O)[O-])cc1`: the IC50 was 1.6 nM in assay [1] and 32.5 nM in assay [2].
For `Nc1ccccc1C(=O)N/N=C/c1c(-c2ccc(O)cc2)[nH]c2ccccc12` the same measures were 17.9 nM and 29.7 nM.
In turn, `NNC(=O)COc1ccc(-c2cc3ccccc3[nH]2)cc1` registered an IC50 in assay [1] of 20 nM.
Same read-out and setting: in the case of `Nc1ccc(-c2nnc(COc3ccc(-c4cc5ccccc5[nH]4)cc3)o2)cc1` it was 48 nM.
`CN/N=C/c1c(-c2ccc(O)cc2)[nH]c2ccccc12`: the IC50 in assay [1] is 17.7 nM; in assay [2], 47.5 nM.
